Assay outcomes: PubChem BioAssay, Broad Institute
Shown are actives, neighbours in structure and some others; about 4.4% of the full set was active somewhere.
HIF activator: HIF pathway transcriptional activation; U2OS HRE-luciferase reporter, luminescence; normalized: DMSO 0%, desferrioxamine 100%; activation, % at 7.5 µM (by protocol); 0.32% of 300,000 active; AID 1910;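 active = mean activation of at least 10% of the iron chelator positive control signal, with at least half of replicates also reaching 10%; inconclusive = mean and replicate majority disagree about reaching 10%; inactive = mean and most replicates under 10%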
T cruzi repl: blocks replication of Trypanosoma cruzi; T. cruzi beta-gal in NIH3T3, luminescence, 90 h; 1.4% of 300,000 active; inhibition, % (concentration not given with the values);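 active = mean inhibition across valid replicates above about 55%, limit read from the data; inconclusive = mean below that limit but half or more replicates reach it; inactive = mean below it, under half of replicates reach it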;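 note: signal also drops with host cell toxicity which is not excluded here; higher percent means less beta-gal luminescence so fewer parasites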
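Assay system: NIH/3T3 fibroblasts plus reporter T. cruzi. Amount: NIH/3T3 cells, 5,000 per well. Buffer or medium: DMEM, 2% fetal bovine serum. Doses: compound pinned at 50 nL/well, DMSO. Schedule: ≥90 h infection period, 3 h prior cell attachment. Signal: luminescent β-galactosidase signal after 60 min lysis. Read-out: parasite load inhibition, %.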
HSF-1 act: increases HSF-1 driven luciferase reporter signal; NIH3T3-HGL HSF-1 luciferase reporter, MG132, 8 h; 100% = twice DMSO control signal; activation, % at 9 µM; 1.7% of 300,000 active;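 active = mean replicate activation of at least 50% with a set share of replicates each reaching 50%; inconclusive = only one of those two conditions met; inactive = mean below 50% and too few replicates reaching it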
Calb FLC: C. albicans growth modulation with fluconazole; C. albicans CaCi-2 (fluconazole-resistant clinical isolate) + fluconazole, Alamar Blue growth, 48 h; growth inhibition, % (concentration not given with the values); 0.57% of 300,000 active;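 active = growth inhibition above about 58% in most replicates, limit read from the data, passing the limit was not always enough; inconclusive = exactly half the replicates above a set limit; inactive = most replicates below a set limit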;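 note: all wells also contain fluconazole at 8 µg/ml as a sub-toxic cotreatment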
HSF1 inhib: HSF1 inhibition; NIH3T3-HGL HSE-luciferase, MG132-induced, luminescence 8 h; hits give low values; activity change, negative = inhibition, % at 7.5 µM (by protocol); 0.77% of 300,000 active; AID 2098;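 active = more than half of replicate wells show activity change below -50%, luminescence cut by over half; inconclusive = some wells, but at most half, below -50%; inactive = no replicate well below -50%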;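 note: luciferase reports HSF-1 transcriptional activity via heat shock element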
Large screens that a line does not name were inactive.

c1cncc(CSc2ccc(-c3ccc4c(c3)OCO4)nn2)c1	HSF-1 act inconclusive
Cc1occc1C(=O)N/N=C/C(Br)=C/c1ccccc1	HSF-1 act 314
NNC(=O)COc1cccc(C(F)(F)F)c1	none
Cc1ccc(C2=Nc3ccccc3N=C(C(Cl)Cl)C2)cc1	HSF-1 act 93
C/C(=C\c1ccccc1)C(=O)NCCCn1ccnc1	none
Clc1ccc(OCCn2ccnc2)cc1Cl	T cruzi repl 59
CC(C)c1ccc(OCC(=O)N(Cc2ccccc2)c2ccccn2)cc1	none (no result: HSF-1 act, HSF1 inhib)
N/C(Cc1nc(-c2ccc(F)cc2)cs1)=N\O	none
COc1ccc2c(c1)C(=O)/C(=C/C=C/c1ccccc1)CC2	none
CC1CCN(c2nc3c(cc2C#N)COC(C)(C)C3)CC1	none
CCCN(CCC)C(=O)CSc1nc2ccsc2c(=O)n1NC(=O)c1ccccc1	HSF1 inhib -57
COCCCNc1nc2cc(OC)c(OC)cc2c2nc(-c3ccccc3)nn12	none
CCOc1ccccc1NC(=O)NNC(=O)COc1cccc(C)c1C	none
COc1cccc(-c2nnc3n2N=C(c2cc(OC)ccc2OC)CS3)c1	none
COc1ccc(-n2c(=O)c(CCC(=O)N(C)Cc3ccccc3C)nc3ccccc32)cc1	none
CCNC(=S)NNC(=O)c1cc(-c2cccc(C)c2)nc2ccccc12	Calb FLC 115.9
CCNC(=S)NNC(=O)c1cc(-c2ccc(OC)cc2)nc2ccccc12	Calb FLC 99.3
Cn1ccnc1C1CCCCN1C(=O)c1cc(COc2ccc(F)cc2Cl)on1 (stereo not drawn)	HSF1 inhib -77
CCOc1ccccc1/C=C/c1onc(C)c1S(=O)(=O)N1CCC(C(=O)N(CC)CC)CC1	HSF1 inhib -60
CC(C)SC1=NC(C)(C)C=C(/C=C/c2ccc(Cl)cc2Cl)N1	HSF-1 act 82
CCC1Nc2ncnc(N3CCN(c4ccccc4)CC3)c2N(Cc2ccc(Br)cc2)C1=O (stereo not drawn)	T cruzi repl 58
N#C/C(=C\c1ccc([N+](=O)[O-])cc1)c1nc(C2CC2)cs1	HSF-1 act 57
N#C/C(=C(/O)COc1ccc(Cl)cc1)c1nc2ccccc2s1	Calb FLC 94
CC(C)N(C(=O)CSc1nc2ccccc2n1Cc1ccccc1)C(C)C	none
CCN1CCN(Cc2cccc(Oc3ccccc3)c2)CC1	T cruzi repl 59.4
O=C(Nc1cc(F)ccc1F)N1CCN(c2ccnc3cc(Cl)ccc23)CC1	none
O=C(N/N=C/c1ccncc1)c1ccc2c(c1)OCO2	none
O=C(C1=C[C@H](c2ccc(C(F)(F)F)cc2)C[C@H](OCCCCO)O1)N1CCN(Cc2ccc3c(c2)OCO3)CC1	HSF1 inhib -70
CCC(=O)N1CCN(c2cc(N3CCN(C)CC3)c(F)cc2[N+](=O)[O-])CC1	T cruzi repl 69.0
COc1cc2c(cc1OC)CN(Cc1cc(=O)oc3cc(C)c(C)cc13)CC2	none
CCCCN(C)CCCNC(=O)CS(=O)Cc1nc(-c2ccc(OC)c(OC)c2)oc1C (stereo not drawn)	none
CC(=O)C1=C(O)C(=O)N(c2nccs2)C1c1ccccc1 (stereo not drawn)	HSF-1 act 59.8
COc1ccc(C2=NNC(=Nc3cc(S(=O)(=O)N(C)C)ccc3C)SC2)c(OC)c1	T cruzi repl 72
CC1CCCN(S(=O)(=O)c2ccc(NC(=O)CNC3CCCC3)cc2)C1 (stereo not drawn)	none
COc1ccc2[nH]c(C)c(CCN(Cc3cccs3)C(=S)Nc3ccccc3)c2c1	T cruzi repl 58
Cc1ccc(NC(=S)Nc2cccc3ccccc23)cc1F	HSF1 inhib -55
CN1C(=O)NC(c2ccc(C(F)(F)F)cc2)C2=C1CC(C)(C)CC2=O (stereo not drawn)	none
CCN(CC)S(=O)(=O)c1ccc(N2CCN(c3cccc(OC)c3)CC2)c([N+](=O)[O-])c1	T cruzi repl 65
O=C(NCCc1ccccc1)c1ccc2c(c1)OCCO2	HSF1 inhib -66
O=C1c2cccc3c(O)ccc(c23)C(=O)N1Cc1ccccc1	Calb FLC 100
Cc1ccc(CN2C(=O)C(Cc3ccccc3)Nc3ncnc(N4CCN(c5ccccc5)CC4)c32)cc1 (stereo not drawn)	none
Cc1cc(C)c2sc(NC(=O)C3=COCCO3)nc2c1	HSF-1 act 54
CC(C)c1ccc(N(C(=O)CNC(=O)c2ccco2)C(C(=O)NC2CCCC2)c2ccncc2)cc1 (stereo not drawn)	HSF-1 act 168
CCOc1ccc(CCNC(=O)c2nn(C)c3c2CS(=O)(=O)c2ccccc2-3)cc1OCC	none
CCn1c(/C=C\c2ccccc2C)nc2ccccc2c1=O	Calb FLC inconclusive
COCC(C)NC(=O)CSc1ncnc2sc(-c3ccccc3)cc12 (stereo not drawn)	none
Cc1cc(C)nc(SCc2ccc(C(=O)N/N=C/c3cccc(O)c3O)cc2)n1	none
O=C(N/N=C/c1ccco1)c1cc(-c2ccccc2)nc2ccccc12	none
COCc1ccc(C(=O)N(C)CC2CCCN(CCc3ccccc3F)C2)o1 (stereo not drawn)	none
NC(=O)c1ccccc1NC(=O)COc1ccc(Cl)cc1	none
Cc1cc2ccccc2c(=O)n1CC(=O)Nc1ccc2c(c1)OCO2	HSF1 inhib -68
CCN1CCSc2ccc(C(=O)NCc3cccc(Br)c3)cc21	HSF-1 act 121
NC(=O)C1CCN(C2=C(Cl)C(=O)c3ccccc3C2=O)CC1	T cruzi repl 59, HSF-1 act 75
CCc1cccc(NC(=O)COC(=O)/C=C/c2cccs2)c1	HSF1 inhib -52
O=C(COC(=O)C1(c2ccc(F)cc2)CCCC1)N1CCc2ccccc21	none
COc1ccc(NC(=O)CCS(=O)(=O)c2ccc3c(c2)CCN3C(C)=O)cc1	HIF activator 10
CC1CCC(C(C)C)C(OCC(O)CNC(C)C)C1 (stereo not drawn)	none
O=C(/C=C/c1cccnc1)c1ccc(NC(=O)c2cccc(Br)c2)cc1	none
COc1ccc(NC(=S)NCCN2CCC(C)CC2)cc1Cl	none
Cc1ccc(NC(=O)N2CCCC2C(=O)NCC2CCCO2)cc1 (stereo not drawn)	none
CS(=O)(=O)N1CCN(Cc2ccc([N+](=O)[O-])cc2)CC1	none
CC(C)Cc1nc(SCC(=O)NCC2CCCO2)c2c(=O)n(C)c(=O)n(C)c2n1 (stereo not drawn)	none
Cc1sc(NC(=O)c2ccco2)c(C(c2ccccc2)N2CCC(C)CC2)c1C (stereo not drawn)	T cruzi repl 72
COc1ccc(NC(=O)CN(Cc2ccccc2)Cc2ccccc2)cc1S(N)(=O)=O	none
Cc1[nH]n(-c2cccc3ccccc23)c(=O)c1/C=N/NC(=O)c1cccc([N+](=O)[O-])c1	Calb FLC 79.5
Cc1cccc(Sc2nc(-c3ccccc3)ncc2C(=O)O)c1	Calb FLC 109
COc1cc(CCN2C(=O)c3cccc4cccc(c34)C2=O)c(S(=O)(=O)NCCO)cc1OC	none
Cc1csc(SCC(=O)Nc2cc(S(=O)(=O)N3CCCC3)ccc2Cl)n1	HSF1 inhib -54
Cc1cc(C)n(CC(O)COc2ccc(Cl)cc2Cl)n1 (stereo not drawn)	HSF-1 act 64
Cc1ccnc(N/C=C/C(=O)c2ccc(Br)cc2)c1	HSF-1 act inconclusive
Cn1nnnc1SCCNCc1cccc2ccccc12	T cruzi repl 70
O=C1CC(N(O)C2CC(=O)N(Cc3ccccc3)C2=O)C(=O)N1Cc1ccccc1 (stereo not drawn)	HSF-1 act 57
